This note sets out measurements from ChEMBL document CHEMBL1833819, “Dihydroquinazolines as a novel class of Trypanosoma brucei trypanothione reductase inhibitors: discovery, synthesis, and characterization of their binding mode by protein crystallography” (J Med Chem, 2011).

SMILES strings stand for the structures.

Chain of Trypanothione reductase (P39051 whole entry): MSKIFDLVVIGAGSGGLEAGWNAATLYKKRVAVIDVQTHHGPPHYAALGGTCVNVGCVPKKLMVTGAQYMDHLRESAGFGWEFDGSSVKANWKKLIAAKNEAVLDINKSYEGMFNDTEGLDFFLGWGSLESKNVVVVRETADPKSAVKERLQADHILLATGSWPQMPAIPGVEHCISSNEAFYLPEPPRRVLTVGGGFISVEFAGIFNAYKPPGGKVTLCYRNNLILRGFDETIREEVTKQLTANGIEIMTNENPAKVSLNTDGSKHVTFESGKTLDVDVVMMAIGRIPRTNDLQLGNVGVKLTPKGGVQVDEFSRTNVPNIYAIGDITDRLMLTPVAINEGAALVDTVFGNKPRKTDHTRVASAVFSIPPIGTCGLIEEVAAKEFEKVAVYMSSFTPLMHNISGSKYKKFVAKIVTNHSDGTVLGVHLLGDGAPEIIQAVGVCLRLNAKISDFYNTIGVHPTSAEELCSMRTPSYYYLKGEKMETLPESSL

One assay addresses Trypanothione reductase (Trypanosoma brucei brucei, UniProt P39051). The assay can be described thus: Inhibition of recombinant trypanothione reductase from Trypanosoma brucei brucei S427 by DTNB-coupled spectrophotometric assay. Put shortly: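 Recombinant T. brucei brucei S427 TryR tested in a nonenzymatically coupled spectrophotometric assay, where DTNB reduction to TNB is followed as A412 increase. IC50 is the mean of independent duplicates (at least two replicates).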
Take `CC1=Nc2ccc(-c3ccncc3)cc2C(c2ccccc2)N1CCN1CCCCC1` (stereo not given): the IC50 (in general, the midpoint of a concentration-inhibition curve) amounted to 4400 nM.

On to `CC1=Nc2ccc(-c3ccsc3)cc2C(c2ccccc2)N1CCN1CCCCC1` (stereo not given), for which the IC50 is 790 nM.

Turning to `CC1=Nc2ccc(Cl)cc2C(c2cccc(F)c2)N1CCN1CCCCC1` (stereo not given), the IC50 was determined as 900 nM.

For `COc1cccc(C2c3cc(Cl)ccc3N=C(C)N2CCN2CCCCC2)c1` (stereo not given), the IC50 is 28000 nM.

With `CC1=Nc2ccc(Cl)cc2C(c2cccc(Cl)c2)N1CCN1CCCCC1` (stereo not given), the IC50 is 1200 nM.

As for `CCC1=Nc2ccc(Br)cc2C(c2ccccc2)N1CC(=O)OC` (racemic), the IC50 amounted to 23000 nM.

`CC1=Nc2ccc(Br)cc2C(c2ccccc2)N1CC(=O)O` (racemic): the IC50 worked out at 37000 nM.

Consider `CC1=Nc2ccc(Br)cc2C(c2ccccc2)N1CC(=O)NN` (racemic), for which the IC50 turned out to be 15000 nM.

Take `COC(=O)CN1C(CN2CCOCC2)=Nc2ccc(Br)cc2C1c1ccccc1` (racemic): the IC50 was 89000 nM.

Take `COC(=O)CN1C(CCN2CCOCC2)=Nc2ccc(Br)cc2C1c1ccccc1` (racemic): the IC50 worked out at 93000 nM.

Regarding `COC(=O)CN1C(c2ccccc2)=Nc2ccc(C)cc2C1c1ccccc1` (racemic), the IC50 is greater than 100000 nM.

Regarding `COC(=O)CN1C(c2cc(OC)c(OC)c(OC)c2)=Nc2ccc(C)cc2C1c1ccccc1` (racemic), the IC50 was greater than 100000 nM.

For `CC1=Nc2ccc(Cl)cc2C(c2ccccc2)N1Cc1ccccc1` (racemic), the IC50 was found to be 930 nM.

With `CC1=Nc2ccc(Cl)cc2C(c2ccccc2)N1CCc1ccccc1` (racemic), the IC50 was 2000 nM.

For `COc1ccccc1CN1C(C)=Nc2ccc(Cl)cc2C1c1ccccc1` (racemic), the IC50 stood at 1100 nM.

For `CC1=Nc2ccc(Cl)cc2C(c2ccccc2)N1Cc1cccc(Cl)c1` (racemic), the IC50 was determined as 3500 nM.

`CC1=Nc2ccc(Cl)cc2C(c2ccccc2)N1Cc1cccc(C(F)(F)F)c1` (racemic): the IC50 worked out at 1500 nM.

Take `CC1=Nc2ccc(Cl)cc2C(c2ccccc2)N1Cc1ccc(C)cc1` (racemic): the IC50 stood at 1300 nM.

For the compound `CC1=Nc2ccc(Cl)cc2C(c2ccccc2)N1Cc1ccc(Cl)cc1` (racemic), the IC50 came out at 2200 nM.

On to `CC1=Nc2ccc(Cl)cc2C(c2ccccc2)N1Cc1ccc(C(F)(F)F)cc1` (racemic), for which the IC50 was determined as 2200 nM.

For `CCN1C(C)=Nc2ccc(Cl)cc2C1c1ccccc1` (racemic), the IC50 was 1200 nM.

Take `CC1=Nc2ccc(Cl)cc2C(c2ccccc2)N1CCN1CCOCC1` (racemic): the IC50 was 2800 nM.

As for `CC1=Nc2ccc(Cl)cc2C(c2ccccc2)N1CCN(C)C` (racemic), the IC50 was found to be 3500 nM.

For the compound `CC1=Nc2ccc(Cl)cc2C(c2ccccc2)N1CCCN(C)C` (racemic), the IC50 is 1000 nM.

On to `CNCCN1C(C)=Nc2ccc(Cl)cc2C1c1ccccc1` (racemic), for which the IC50 came out at 2000 nM.

As for `CC1=Nc2ccc(Cl)cc2C(c2ccccc2)N1CCO` (racemic), the IC50 is 1700 nM.

For the compound `CC1=Nc2ccc(Cl)cc2C(c2ccccc2)N1CCNC(=O)OC(C)(C)C` (racemic), the IC50 was 2600 nM.

For `CC(=O)NCCN1C(C)=Nc2ccc(Cl)cc2C1c1ccccc1` (racemic), the IC50 stood at 2100 nM.

Consider `CC1=Nc2ccc(Cl)cc2C(c2ccccc2)N1CCNC(=O)C1CC1` (racemic), for which the IC50 was found to be 2300 nM.

As to `O=C1CN2C(=Nc3ccc(Br)cc3C2c2ccccc2)CN1` (racemic), the IC50 came out at 37000 nM.

Regarding `O=C1CN2C(=Nc3ccc(Br)cc3C2c2ccccc2)CCN1` (racemic), the IC50 worked out at 39000 nM.

With `COC(=O)CN1C(C)=Nc2ccc(Cl)cc2C1c1ccccc1` (racemic), the IC50 was 9400 nM.

On to `COC(=O)CN1C(C)=Nc2ccc(Br)cc2C1c1ccccc1Cl` (racemic), for which the IC50 is greater than 100000 nM.

For the compound `CCOC(=O)CN1C(C)=Nc2ccc(Br)cc2C1c1ccccc1` (racemic), the IC50 came out at 12000 nM.

Consider `CC1=Nc2ccc(Cl)cc2C(c2ccccc2)N1CCNC(=O)c1ccccc1` (racemic), for which the IC50 worked out at 1700 nM.

On to `CC1=Nc2ccc(Cl)cc2C(c2ccccc2)N1CCNC(=O)Cc1ccccc1` (racemic), for which the IC50 was 1800 nM.

Take `COCC(=O)NCCN1C(C)=Nc2ccc(Cl)cc2C1c1ccccc1` (racemic): the IC50 worked out at 1300 nM.

For the compound `CC1=Nc2ccc(Cl)cc2C(c2ccccc2)N1CCN1CCN(C(=O)OC(C)(C)C)CC1` (racemic), the IC50 is 1500 nM.

On to `CC(=O)N1CCN(CCN2C(C)=Nc3ccc(Cl)cc3C2c2ccccc2)CC1` (racemic), for which the IC50 is 1700 nM.

In the case of `CC1=Nc2ccc(Cl)cc2C(c2ccccc2)N1CCN1CCN(C(=O)C2CC2)CC1` (racemic), the IC50 was 1500 nM.

With `CC1=Nc2ccc(Cl)cc2C(c2ccccc2)N1CCN1CCN(C(=O)c2ccccc2)CC1` (racemic), the IC50 came out at 1600 nM.

For the compound `CC1=Nc2ccc(Cl)cc2C(c2ccccc2)N1CCN1CCN(C(=O)Cc2ccccc2)CC1` (racemic), the IC50 is 2000 nM.

For the compound `COCC(=O)N1CCN(CCN2C(C)=Nc3ccc(Cl)cc3C2c2ccccc2)CC1` (racemic), the IC50 came to 1600 nM.

As to `CC1=Nc2ccc(-c3ccco3)cc2C(c2ccccc2)N1CCN1CCCCC1` (racemic), the IC50 was 1300 nM.

On to `CC1=Nc2ccc(-c3cccc4ccccc34)cc2C(c2ccccc2)N1CCN1CCCCC1` (racemic), for which the IC50 is 8000 nM.

Take `CC1=Nc2ccc(-c3cc4ccccc4o3)cc2C(c2ccccc2)N1CCN1CCCCC1` (racemic): the IC50 was determined as 8500 nM.

For the compound `CC1=Nc2c(-c3ccccc3)cc(Cl)cc2C(c2ccccc2)N1CCCN(C)C` (racemic), the IC50 turned out to be 24000 nM.

For `CC1=Nc2ccc(Cl)cc2C(c2ccc(Cl)c(Cl)c2)N1CCN1CCCCC1` (racemic), the IC50 is 1300 nM.

On to `CC1=Nc2ccc(Cl)cc2C(c2ccc(C(C)(C)C)cc2)N1CCN1CCCCC1` (racemic), for which the IC50 is 7900 nM.

Take `CC1=Nc2ccc(Cl)cc2C(C2CCCCC2)N1CCN1CCCCC1` (racemic): the IC50 came out at 27000 nM.

Consider `CC1=Nc2ccc(Cl)cc2C(O)(c2ccc(F)cc2)N1CCN1CCCCC1` (racemic), for which the IC50 is 8300 nM.

As for `COc1ccc(C2(O)c3cc(Cl)ccc3N=C(C)N2CCN2CCCCC2)cc1` (racemic), the IC50 amounted to 4900 nM.

Consider `CC1=Nc2ccc(Cl)cc2C(c2ccc(Cl)cc2)N1CCN1CCCCC1` (racemic), for which the IC50 was 730 nM.

Consider `CC1=Nc2ccc(Cl)cc2C(c2ccc(F)cc2)N1CCN1CCCCC1` (racemic), for which the IC50 came to 4900 nM.

As for `COc1ccc(C2c3cc(Cl)ccc3N=C(C)N2CCN2CCCCC2)cc1` (racemic), the IC50 amounted to 1500 nM.

`CC1=Nc2ccc(Cl)cc2C(c2cccc(C)c2)N1CCN1CCCCC1` (racemic): the IC50 is 4600 nM.

With `CC1=Nc2ccc(Cl)cc2C(c2ccc(C)c(C)c2)N1CCN1CCCCC1` (racemic), the 50% inhibitory concentration (IC50) is 6800 nM.

As to `CC1=Nc2ccc(Cl)cc2C(Cc2ccccc2)N1CCN1CCCCC1` (racemic), the IC50 is 50000 nM.

As to `CC1=Nc2ccc(Cl)cc2C(c2ccc(O)cc2)N1CCN1CCCCC1` (racemic), the IC50 came to 20000 nM.

With `CC1=Nc2ccc(Cl)cc2C(c2cccc(O)c2)N1CCN1CCCCC1` (racemic), the IC50 is 1600 nM.

In a further assay the test system is Trypanosoma brucei brucei. The assay can be described thus: Antitrypanosomal activity against blood stream form Trypanosoma brucei brucei by resazurin fluorescence-based viability assay. It is filed as functional, organism-based. In a few lines:
(§1)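 Bloodstream-form T. b. brucei parasites and MRC5 cells were assayed in resazurin fluorescence-based viability tests. […] Pentamidine served as the positive control in all T. brucei plates.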
For orientation: Resazurin is reduced to fluorescent resorufin, in cell work by metabolically active cells.
Turning to `CC1=Nc2ccc(Cl)cc2C(c2cccc(F)c2)N1CCN1CCCCC1` (stereo not given), the midpoint of the response, the EC50, lay at 2000 nM.

On to `CC1=Nc2ccc(Cl)cc2C(c2ccccc2)N1Cc1ccccc1` (racemic), for which the response was half-maximal at 13000 nM (EC50).

The subject of another assay is MRC5. Kind of assay: Cytotoxicity against human MRC5 cells by resazurin fluorescence-based viability assay. The class given is cell-based. In a few lines: as §1
For `CC1=Nc2ccc(Cl)cc2C(c2cccc(F)c2)N1CCN1CCCCC1` (stereo not given), the EC50 (in general, the concentration giving half of the maximal effect) came out at 10000 nM. This counts as double-digit micromolar.

On to `CC1=Nc2ccc(Cl)cc2C(c2ccccc2)N1Cc1ccccc1` (racemic), for which the EC50 was 46000 nM. This EC50 is about 4.6-fold higher than that of the compound before.

On to `CC1=Nc2ccc(Cl)cc2C(c2ccccc2)N1CCCN(C)C` (racemic), for which the EC50 amounted to 2700 nM.
